SR-BI DiI inh: blocks mouse SR-BI lipid uptake from DiI-HDL. AID 488896. ldlA[mSR-BI] CHO cells, DiI-HDL uptake fluorescence, 3 h. Q61009. actives 0.96% (n = 320,000). inhibition, % at 12.5 µM;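 active means mean replicate inhibition of at least 70% and a set share of replicates each scoring 70 or more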
CAL PDZ FP-1: CAL PDZ (human) peptide binding inhibition; Q9HD26; purified CAL PDZ, TMR-peptide fluorescence polarization, 1 h; inhibition, % at 24.9 µM; actives 0.92% (n = 300,000); AID 602252;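 active means mean inhibition of at least 30% with at least half of replicates also reaching 30%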
CAL PDZ FP-2: blocks peptide binding to human CAL PDZ domain; purified CAL PDZ, TMR-peptide fluorescence polarization, 1 h; inhibition, % at 20 µM; actives 0.02% (n = 330,000); AID 504414;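 active means highest replicate inhibition of at least 40%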
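System: tagged CAL PDZ domain. Schedule: 1 h room-temperature incubation prior to read. Signal: fluorescence polarization (mP). Measure: percent inhibition from loss of millipolarization.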
ATG4B inhibitor: inhibitors of human ATG4B cysteine protease. Q9Y4P1. ATG4B cleavage of LC3-PLA2, NBD-HPC fluorescence, 1 h. inhibition, % at 8.33 µM. actives 0.51% (n = 340,000); in the data active means inhibition above about 40%
Target sequence (Q9Y4P1 whole entry, looked up): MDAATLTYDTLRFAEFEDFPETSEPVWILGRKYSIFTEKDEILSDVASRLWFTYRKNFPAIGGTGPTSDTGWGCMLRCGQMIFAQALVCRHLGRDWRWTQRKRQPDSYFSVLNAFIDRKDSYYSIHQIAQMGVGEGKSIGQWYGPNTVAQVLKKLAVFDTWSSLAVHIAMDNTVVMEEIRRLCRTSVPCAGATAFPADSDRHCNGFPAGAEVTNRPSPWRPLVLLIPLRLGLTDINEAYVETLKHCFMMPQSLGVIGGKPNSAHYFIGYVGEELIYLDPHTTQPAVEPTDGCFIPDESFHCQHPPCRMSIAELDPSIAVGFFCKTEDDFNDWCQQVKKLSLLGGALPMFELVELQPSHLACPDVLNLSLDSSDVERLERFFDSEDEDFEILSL
SR-BI DiI-HDL act: SR-BI HDL lipid transfer activation; CHO ldlA[mSR-BI] cells, DiI-HDL uptake fluorescence, 3 h; 100 = double the neutral-control signal; activation, % at 12.5 µM; actives 0.096% (n = 320,000); AID 504775;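 active means mean replicate activation of at least 60% and every replicate at or above 60%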
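system = CHO ldlA[mSR-BI] cells, LDL receptor-null, SR-BI overexpressing | medium = Ham's F12 with 0.5% BSA, HEPES 25 mM, pH 7.4 | probe or stimulus = DiI-HDL 10 µg/mL | compound dosing = single-point compound dose | incubation = compound exposure 3 h, 37 °C | technique = DiI fluorescence, bottom read | read-out = cell-associated DiI fluorescence as measure of HDL uptake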
ATG4B conf: ATG4B (human) inhibition, single-dose confirmed. AID 504757. actives 92% (n = 320). ATG4B protease fluorescent substrate cleavage assay. inhibition, % at 8.33 µM. shares compounds with ATG4B inhibitor; in the data active means inhibition above about 39%
PLA2 counter: inhibits human PLA2, flagging false ATG4B inhibitors. shares compounds with ATG4B inhibitor. purified PLA2, NBD-C6-HPC fluorescence, 45 min. inhibition, % at 8.33 µM. actives 66% (n = 1,600); in the data active means inhibition above about 50%
Target sequence (P04054 whole entry, looked up): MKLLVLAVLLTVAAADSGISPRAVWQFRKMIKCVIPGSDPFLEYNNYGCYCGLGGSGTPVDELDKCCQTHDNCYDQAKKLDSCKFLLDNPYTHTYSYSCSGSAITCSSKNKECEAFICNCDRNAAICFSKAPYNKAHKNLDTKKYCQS
Hits are given with their value; – = inactive; · = no result given. The list is not random: actives were taken first. Their share in the collection is about 2.3%.

SMILES	SR-BI DiI inh	CAL PDZ FP-1	CAL PDZ FP-2	ATG4B inhibitor	SR-BI DiI-HDL act	PLA2 counter	others
COC(=O)C(C)N(C(=O)c1ccc(C(=O)c2ccccc2)cc1)c1c(C)cccc1C (configuration not stated)	–	–	–	56.7	–	–	ATG4B conf=58.2
O=C(c1ccc(=O)[nH]c1)N1CCN(S(=O)(=O)c2ccccc2)CC1	–	–	–	–	–	·
Cc1ccc(-c2cc(-c3ccc(F)cc3)n[nH]2)c(O)c1	–	–	–	–	–	·
COc1cc2ccccc2cc1C(=O)NC1CCCC1	–	–	–	–	–	·
Cc1cccc(NC(=S)Nc2ccc(Oc3ccccc3)cc2)n1	–	–	–	44.4	–	–	ATG4B conf=66.7
Cc1cc(/C=N/n2c(COc3ccccc3)nc3ccccc3c2=O)c(O)c([N+](=O)[O-])c1	129.8	–	–	60.0	–	–	ATG4B conf=52.7
O=C(O)CC/C(=C\c1ccc(Cl)c([N+](=O)[O-])c1)c1nc2ccccc2s1	–	–	–	49	–	–	ATG4B conf=64
Cc1cccc(C)c1OCc1nc2ccccc2c(=O)n1/N=C/c1ccc(OCC(=O)O)cc1	–	–	–	52.8	–	–	ATG4B conf=61.8
CCCOC(=O)c1c(NC(=O)/C=C/c2cnn(C)c2C)sc(C(=O)OC)c1C	–	·	–	–	–	·
O=C(O)COc1ccccc1C=NNc1ccc([N+](=O)[O-])cc1S(=O)(=O)Nc1ccc(Cl)cc1	–	–	–	44.3	–	–	ATG4B conf=63.7
Cc1cc(-c2cc(-c3ccc(Cl)cc3)on2)nc(NC2CCCC2)n1	–	–	–	–	–	·
COc1ccc(COc2cc(-c3cccc(OC)c3)nc3ccc(NC(C)=O)cc23)cc1	–	–	–	–	–	·
Cc1ccc2[nH]c3c(NCc4ccccc4)ncnc3c2c1	·	·	·	50	·	60
COc1ccc(/C=C2\CCc3ccccc3C2=O)cc1O	–	–	–	–	–	·
CC(=O)c1ccc(C(=O)N2CCCC(Nc3ccc(C(C)C)cc3)C2)s1 (configuration not stated)	–	–	–	49	–	56
O=C(Nc1cccc(Cl)c1N1CCCC1)c1cccc(-c2cc3ccccc3oc2=O)c1	–	–	·	49.6	–	–	ATG4B conf=58.6
CCn1c(C)c(C)c2cc(C(=O)N3CCc4ccccc4C3)ccc21	–	–	–	71.8	–	73.8
COc1ccc(-c2[nH]nc3c2C(c2ccc(OC(=O)N4CCOCC4)cc2)C(C#N)=C(N)O3)cc1 (configuration not stated)	·	·	·	41.7	·	–	ATG4B conf=75.9
O=C(CSc1nnc(CNC(=O)c2ccccc2F)o1)NC1CCCCC1	–	–	–	–	–	·
CC(=C\c1ccccc1)/C=C1/SC(=S)N(C(C(=O)O)C(C)C)C1=O (configuration not stated)	–	–	–	–	–	·
O=C(Nc1sc2c(c1C(=O)O)CCCC2)c1cccc(Cl)c1	–	–	–	42.4	–	50.9
CCN1/C(=C/C(C)=C/c2sc3ccccc3[n+]2CC)Sc2ccccc21	·	–	–	52	·	–	ATG4B conf=49
CN(C)S(=O)(=O)c1ccc(Cl)c(NC(=O)COC(=O)CNS(=O)(=O)c2c(F)cccc2F)c1	–	–	–	–	–	·
Cc1noc(C)c1C(=O)Nc1nnc(CC(C)C)s1	–	–	–	–	–	·
N#CC(OC(=O)c1ccccc1)c1ccccc1 (configuration not stated)	–	–	–	–	–	·
SMILES	SR-BI DiI inh	CAL PDZ FP-1	CAL PDZ FP-2	ATG4B inhibitor	SR-BI DiI-HDL act	PLA2 counter	others
Cc1ccc(C)c(N2CCN(Cc3nnnn3C3CCCCC3)CC2)c1	–	–	–	–	–	·
Cc1cc(Br)ccc1Nc1nc(N)nc(N)c1N=O	–	–	–	–	–	·
CCc1cccc(C)c1NC(=O)CCCSc1nc2ccccc2s1	–	–	–	64.8	–	57.4
CC(=O)c1[nH]c(C)c(C(=O)N2CCCC(Nc3ccc(C(C)C)cc3)C2)c1C (configuration not stated)	–	–	–	–	–	·
O=C(NCc1cccc(OC(F)(F)F)c1)c1ccc2c(c1)S(=O)(=O)c1cc(Cl)ccc1C2=O	–	–	–	–	–	·
O=S(=O)(Cc1ccccc1)C(CCCc1ccccc1)S(=O)(=O)Cc1ccccc1	–	–	–	–	–	·
C#Cc1ccc(CN2CCC(Oc3cc(C(=O)NC4CC4)ccc3OC)CC2)cc1	–	–	–	–	–	·
CCn1cc(C(=O)OCC(=O)Nc2ccccc2OC(F)F)c(=O)c2ccc(C)nc21	–	–	–	–	–	·
Cc1cc(NC(=O)CSc2nccn2-c2cccc(Cl)c2)no1	–	–	–	–	–	·
COc1ccc(N(CC(=O)Nc2ccccc2OC)S(=O)(=O)c2ccc(OC)c(OC)c2)cc1	–	–	–	–	–	·
CC(=O)N1CCc2c(sc(NC(=O)c3ccc([N+](=O)[O-])o3)c2C#N)C1	–	–	–	–	–	·
Cc1nn(-c2ccccc2)c(N)c1N=Nc1ccc2ccccc2c1	–	–	–	78.2	–	91.5
Cc1ccc(S(=O)(=O)Nc2ccc3c(c2)c2c(n3S(=O)(=O)c3ccc(C)cc3)CCCC2=O)cc1	–	–	–	–	–	·
Nc1ccc(N=Nc2ccccc2O)c(N)c1	·	·	·	–	·	·
COc1ccc(-c2nnc(CSc3nc4ccccc4c(=O)n3CC(C)C)o2)cc1OC	–	–	–	45	–	–	ATG4B conf=74
Cc1ccc2cc3cc(C(=O)N4CC(C)CC(C)C4)oc3nc2c1 (configuration not stated)	–	–	·	45	–	57
Oc1ccccc1C1CCCCC1c1ccccc1 (configuration not stated)	–	–	–	51.9	–	–
Cc1ccc(/C=C2\SC(=S)N(C(Cc3ccccc3)C(=O)O)C2=O)cc1 (configuration not stated)	–	–	–	47.8	–	–	ATG4B conf=79.4
Cc1noc(C)c1COc1ccc(C(=O)NCCc2ccc(F)cc2)cc1	–	·	–	–	–	·
O=c1cc(-c2ccccc2Cl)oc2c(NS(=O)(=O)c3cccs3)ccc(O)c12	–	–	–	57	–	74
COc1ccccc1CCNS(=O)(=O)c1cn(C)c(=O)n(C)c1=O	·	–	–	–	·	·
Cc1ccc(N2C(=O)CN(Cc3sccc3C)C2=S)cc1C	–	–	–	95	–	94
COC(=O)Cn1c(=O)c2c(n(Cc3ccccc3)c1=O)N/C(=C/c1ccc(Br)cc1)C2=O	·	–	–	53.5	·	61.1
O=C(NC1CCCC1)C(c1cccnc1)N(Cc1ccccc1)C(=O)c1csnn1 (configuration not stated)	–	–	–	–	–	·
